From ChEMBL document CHEMBL4808228, “Synthesis of novel 1,2,4-trioxanes and antimalarial evaluation against multidrug-resistant Plasmodium yoelii nigeriensis” (2021) come the findings set out here.

Holding throughout (type): functional
The test system of assay [1] is Plasmodium yoelii. Put plainly: Antimalarial activity against multidrug-resistant Plasmodium yoelii infected in Swiss mouse assessed as animal survival at 48 mg/kg, po for 4 days and measured for 28 days. The settings on record: 672 h, time 28 day. In short, it runs like this:
(§1)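 Swiss mice (25 ± 1 g) were inoculated with 1 X 10⁶ parasitized RBC on day 0. Groups of five were dosed orally on days 0–3 in two divided daily doses, in groundnut oil, 0.1 ml per dose. Thin blood smears were read on days 4–28, and mice without patent infection by day 28 counted as cured. β-Arteether was the positive control.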

In assay [2] the test system is Plasmodium yoelii. Description: Antimalarial activity against multidrug-resistant Plasmodium yoelii infected in Swiss mouse assessed as animal survival at 48 mg/kg, im for 4 days and measured for 28 days. The settings on record: 672 h, time 28 day. In short, it runs like this:
(§2)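 Intramuscular dosing of groups of five Swiss mice (25 ± 1 g) infected on day 0 with 1 X 10⁶ parasitized RBC, on days 0–3 in two divided daily doses. Parasitaemia came from thin blood smears over days 4–28. Animals without patent infection till day 28 were recorded as cured. The strain is resistant to chloroquine, mefloquine and halofantrine.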

Assay [3] deals with Plasmodium yoelii. Put plainly: Antimalarial activity against multidrug-resistant Plasmodium yoelii infected in Swiss mouse assessed as inhibition of parasitemia at 48 mg/kg, po for 4 days measured on day 4 relative to control. The settings on record: 96 h, time 4 day. Put shortly: (§3)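 Swiss mice (25 ± 1 g), five per dose, were infected with 1 X 10⁶ parasitized RBC on day 0. Dosing was oral on days 0–3, twice daily, in groundnut oil (0.1 ml per dose). Day-4 thin-smear parasitaemia gave % suppression = [(C−T)/C] × 100 versus the control group. 100% meant no parasites in 50 oil immersion fields.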

For assay [4], the system named is Plasmodium yoelii. Put plainly: Antimalarial activity against multidrug-resistant Plasmodium yoelii infected in Swiss mouse assessed as inhibition of parasitemia at 48 mg/kg, im for 4 days measured on day 4 relative to control. The settings on record: 96 h, time 4 day. In short, it runs like this: (§4)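 In this im regimen, mice (Swiss, 25 ± 1 g; n = 5 per dose) received 1 X 10⁶ parasitized RBC on day 0 and were treated on days 0–3 in two divided daily doses. Parasitaemia on day 4 was read from thin blood smears, and suppression = [(C−T)/C] × 100 relative to the control group. Full suppression meant none seen in 50 oil immersion fields.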

Assay [5] relates to Plasmodium yoelii. Put plainly: Antimalarial activity against multidrug-resistant Plasmodium yoelii infected in Swiss mouse assessed as inhibition of parasitemia at 48 mg/kg, po for 4 days measured on day 4 relative to po dosed artemisinin. The settings on record: time 4 day.
Assay [6] concerns Plasmodium yoelii. Description: Antimalarial activity against multidrug-resistant Plasmodium yoelii infected in Swiss mouse assessed as inhibition of parasitemia at 24 mg/kg, im for 4 days measured on day 4 relative to control. The settings on record: 96 h, time 4 day. Put shortly:
as §4

Assay [7] relates to Plasmodium yoelii. Description: Antimalarial activity against multidrug-resistant Plasmodium yoelii infected in Swiss mouse assessed as inhibition of parasitemia at 24 mg/kg, po for 4 days measured on day 4 relative to control. The settings on record: 96 h, time 4 day. In short, it runs like this: as §3
Assay [8] deals with Plasmodium yoelii. Description: Antimalarial activity against multidrug-resistant Plasmodium yoelii infected in Swiss mouse assessed as animal survival at 24 mg/kg, im for 4 days and measured for 28 days. The settings on record: 672 h, time 28 day. Put shortly:
as §2

Assay [9] deals with Plasmodium yoelii. Description: Antimalarial activity against multidrug-resistant Plasmodium yoelii infected in Swiss mouse assessed as inhibition of parasitemia at 48 mg/kg, im for 4 days measured on day 4 relative to po dosed artemisinin. The settings on record: time 4 day.
In assay [10] the test system is Plasmodium yoelii. Put plainly: Antimalarial activity against multidrug-resistant Plasmodium yoelii infected in Swiss mouse assessed as animal survival at 24 mg/kg, po for 4 days and measured for 28 days. The settings on record: 672 h, time 28 day. Put shortly:
as §1

For assay [11], the system named is Plasmodium yoelii. Description: Antimalarial activity against multidrug-resistant Plasmodium yoelii infected in Swiss mouse assessed as inhibition of parasitemia at 96 mg/kg, po for 4 days measured on day 4 relative to control. The settings on record: 96 h, time 4 day. In short, it runs like this:
as §3

For assay [12], the system named is Plasmodium yoelii. Put plainly: Antimalarial activity against multidrug-resistant Plasmodium yoelii infected in Swiss mouse assessed as inhibition of parasitemia at 96 mg/kg, im for 4 days measured on day 4 relative to control. The settings on record: 96 h, time 4 day. Put shortly: as §4
Assay [13] concerns Plasmodium yoelii. Put plainly: Antimalarial activity against multidrug-resistant Plasmodium yoelii infected in Swiss mouse assessed as animal survival at 96 mg/kg, po for 4 days and measured for 28 days. The settings on record: 672 h, time 28 day. In short, it runs like this: as §1
Assay [14] concerns Plasmodium yoelii. Put plainly: Antimalarial activity against multidrug-resistant Plasmodium yoelii infected in Swiss mouse assessed as animal survival at 96 mg/kg, im for 4 days and measured for 28 days. The settings on record: 672 h, time 28 day. In short, it runs like this: as §2

Take `C=C(c1ccc(Oc2ccc3ccc(OCCO)cc3c2)cc1)C1COC2(CCCC2)OO1` (centres undefined): the survival at 48 mg/kg in the assay with Plasmodium yoelii [1] and with Plasmodium yoelii [2] was 80% each time. Also, the inhibition in vivo at 48 mg/kg in the assay on Plasmodium yoelii [3] and in the assay with Plasmodium yoelii [4] was 100% in each case.
For the molecule `C=C(c1ccc(Oc2ccc3ccc(OCCOC(=O)CCC(=O)O)cc3c2)cc1)C1COC2(CCCC2)OO1` (centres undefined), the “fold change (FC)” value with Plasmodium yoelii [5] and in the assay with Plasmodium yoelii [9] was 2 throughout. Besides, the inhibition in vivo at 24 mg/kg with Plasmodium yoelii [6] and in the assay on Plasmodium yoelii [7] was 100% throughout. The survival at 48 mg/kg with Plasmodium yoelii [1] and with Plasmodium yoelii [2] was 100% in each case. Also, the values for the survival at 24 mg/kg with Plasmodium yoelii [8] and in the assay with Plasmodium yoelii [10] were 80% and 0%, respectively. The inhibition in vivo at 48 mg/kg in the assay with Plasmodium yoelii [3] and in the assay on Plasmodium yoelii [4] was 100% throughout.
On to `C=C(c1ccc(Oc2ccc(OCCOC(=O)CCC(=O)O)cc2)cc1)C1COC2(CCCCC2)OO1` (centres undefined), for which the inhibition in vivo at 96 mg/kg in the assay on Plasmodium yoelii [11] amounted to 10%; in the assay on Plasmodium yoelii [12] it was 28.4%. Also, the survival at 96 mg/kg with Plasmodium yoelii [13] and in the assay with Plasmodium yoelii [14] was 0% throughout.
As for `C=C(c1ccc(Oc2ccc3ccc(OCCO)cc3c2)cc1)C1COC2(CCCCC2)OO1` (centres undefined), the survival at 48 mg/kg in the assay on Plasmodium yoelii [1] and in the assay on Plasmodium yoelii [2] was 0% throughout. Further, the inhibition in vivo at 48 mg/kg worked out at 83.5% with Plasmodium yoelii [3] and 71.6% with Plasmodium yoelii [4].
For the molecule `C=C(c1ccc(Oc2ccc(OCCO)cc2)cc1)C1COC2(OO1)C1CC3CC(C1)CC2C3` (centres undefined), the inhibition in vivo at 96 mg/kg with Plasmodium yoelii [11] and in the assay with Plasmodium yoelii [12] was 100% each time. Further, the survival at 48 mg/kg in the assay on Plasmodium yoelii [1] worked out at 0%. Also, the inhibition in vivo at 48 mg/kg with Plasmodium yoelii [3] was 85.5%. For the same molecule, the survival at 96 mg/kg with Plasmodium yoelii [13] worked out at 100%; in the assay on Plasmodium yoelii [14], 0%.
For the molecule `C=C(c1ccc(Oc2ccc(OCCO)cc2)cc1)C1COC2(CCCC2)OO1` (centres undefined), the inhibition in vivo at 96 mg/kg with Plasmodium yoelii [11] turned out to be 38.4%; in the assay on Plasmodium yoelii [12], 85.2%. In addition, the survival at 96 mg/kg in the assay on Plasmodium yoelii [13] and in the assay on Plasmodium yoelii [14] was 0% each time.
Turning to `C=C(c1ccc(Oc2cccc3c(OCCO)cccc23)cc1)C1COC2(CCCC2)OO1` (centres undefined), the survival at 48 mg/kg in the assay with Plasmodium yoelii [1] and in the assay on Plasmodium yoelii [2] was 0% in each case. Besides, the inhibition in vivo at 48 mg/kg with Plasmodium yoelii [3] came out at 44.1%; with Plasmodium yoelii [4] it was 46.2%.
Regarding `C=C(c1ccc(Oc2ccc(OCCOC(=O)CCC(=O)O)cc2)cc1)C1COC2(OO1)C1CC3CC(C1)CC2C3` (centres undefined), the inhibition in vivo at 96 mg/kg with Plasmodium yoelii [11] was determined as 35.6%; in the assay with Plasmodium yoelii [12], 100%. The survival at 96 mg/kg with Plasmodium yoelii [13] turned out to be 0%; with Plasmodium yoelii [14], 40%.
On to `C=C(c1ccc(Oc2cccc3c(OCCO)cccc23)cc1)C1COC2(CCCCC2)OO1` (centres undefined), for which the survival at 48 mg/kg with Plasmodium yoelii [1] and in the assay on Plasmodium yoelii [2] was 0% in each case. Moreover, the inhibition in vivo at 48 mg/kg in the assay on Plasmodium yoelii [3] was determined as 38.2%; in the assay on Plasmodium yoelii [4] it was 46.2%.
For the molecule `C=C(c1ccc(Oc2ccc3ccc(OCCOC(=O)CCC(=O)O)cc3c2)cc1)C1COC2(OO1)C1CC3CC(C1)CC2C3` (centres undefined), the survival at 48 mg/kg in the assay with Plasmodium yoelii [1] and with Plasmodium yoelii [2] was 0% each time. Also, the inhibition in vivo at 48 mg/kg in the assay with Plasmodium yoelii [3] is 77.4%; in the assay on Plasmodium yoelii [4] it was 58.8%.
With `C=C(c1ccc(Oc2ccc(OCCO)cc2)cc1)C1COC2(CCCCC2)OO1` (centres undefined), the inhibition in vivo at 96 mg/kg with Plasmodium yoelii [11] turned out to be 45.4%; in the assay on Plasmodium yoelii [12] it was 72.4%. Further, the survival at 96 mg/kg with Plasmodium yoelii [13] and in the assay on Plasmodium yoelii [14] was 0% throughout.
With `C=C(c1ccc(Oc2ccc(OCCOC(=O)CCC(=O)O)cc2)cc1)C1COC2(CCCC2)OO1` (centres undefined), the inhibition in vivo at 96 mg/kg in the assay with Plasmodium yoelii [11] came to 44.3%; with Plasmodium yoelii [12] it was 77.8%. Moreover, the survival at 96 mg/kg with Plasmodium yoelii [13] and in the assay on Plasmodium yoelii [14] was 0% each time.
On to `C=C(c1ccc(Oc2cccc3c(OCCOC(=O)CCC(=O)O)cccc23)cc1)C1COC2(OO1)C1CC3CC(C1)CC2C3` (centres undefined), for which the survival at 48 mg/kg in the assay on Plasmodium yoelii [1] and with Plasmodium yoelii [2] was 0% in each case. For the same molecule, the figures for the inhibition in vivo at 48 mg/kg in the assay with Plasmodium yoelii [3] and in the assay with Plasmodium yoelii [4] were 27.5% and 42.2%, respectively.
On to `C=C(c1ccc(Oc2ccc3ccc(OCCO)cc3c2)cc1)C1COC2(OO1)C1CC3CC(C1)CC2C3` (centres undefined), for which the survival at 48 mg/kg in the assay with Plasmodium yoelii [1] and in the assay on Plasmodium yoelii [2] was 0% throughout. The inhibition in vivo at 48 mg/kg was 83.2% with Plasmodium yoelii [3] and 51.4% with Plasmodium yoelii [4].
For the molecule `C=C(c1ccc(Oc2cccc3c(OCCO)cccc23)cc1)C1COC2(OO1)C1CC3CC(C1)CC2C3` (centres undefined), the survival at 48 mg/kg is 40% in the assay with Plasmodium yoelii [1] and 0% in the assay with Plasmodium yoelii [2]. The values for the inhibition in vivo at 48 mg/kg in the assay with Plasmodium yoelii [3] and with Plasmodium yoelii [4] were 100% and 46.2%, respectively.
The corresponding values for `C=C(c1ccc(Oc2cccc3c(OCCOC(=O)CCC(=O)O)cccc23)cc1)C1COC2(CCCC2)OO1` (centres undefined) are 0%, 0%, 39.4% and 28.3%.
As for `C=C(c1ccc(Oc2ccc3ccc(OCCOC(=O)CCC(=O)O)cc3c2)cc1)C1COC2(CCCCC2)OO1` (centres undefined), in the assay with Plasmodium yoelii [2], the survival at 48 mg/kg was 60%. Also, the inhibition in vivo at 48 mg/kg in the assay with Plasmodium yoelii [3] and in the assay with Plasmodium yoelii [4] was 100% throughout.
Turning to `C=C(c1ccc(Oc2cccc3c(OCCOC(=O)CCC(=O)O)cccc23)cc1)C1COC2(CCCCC2)OO1` (centres undefined), the survival at 48 mg/kg with Plasmodium yoelii [1] and with Plasmodium yoelii [2] was 0% each time. For the same molecule, the inhibition in vivo at 48 mg/kg with Plasmodium yoelii [3] worked out at 49.8%; in the assay with Plasmodium yoelii [4], 26.6%.
In the case of `C[C@@H]1CC[C@H]2[C@@H](C)C(=O)O[C@@H]3O[C@@]4(C)CC[C@@H]1[C@]32OO4` [ARTEMISININ], the inhibition in vivo at 96 mg/kg with Plasmodium yoelii [11] amounted to 100%. Also, the inhibition in vivo at 24 mg/kg with Plasmodium yoelii [6] stood at 100%. Also, the survival at 48 mg/kg in the assay on Plasmodium yoelii [2] is 100%. Further, the survival at 24 mg/kg in the assay with Plasmodium yoelii [8] is 80%. Also, the inhibition in vivo at 48 mg/kg in the assay with Plasmodium yoelii [4] was determined as 100%.

A word on the inhibition in vivo: it is how much of the control response was suppressed.
